OX1R antag-1: antagonists of human orexin 1 receptor. CHO/OX1R cells, Fluo-8 calcium fluorescence, orexin A. inhibition, % at 5 µM. actives 0.43% (n = 330,000). AID 434989;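 active = inhibition above its plate's threshold, mean inhibition of all tested compounds on the plate plus 3 SD, cut at about 37% in these data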;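 also: 0% = orexin A challenge wells and 100% = SB-334867-A antagonist wells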
Target sequence (O43613 whole entry, looked up): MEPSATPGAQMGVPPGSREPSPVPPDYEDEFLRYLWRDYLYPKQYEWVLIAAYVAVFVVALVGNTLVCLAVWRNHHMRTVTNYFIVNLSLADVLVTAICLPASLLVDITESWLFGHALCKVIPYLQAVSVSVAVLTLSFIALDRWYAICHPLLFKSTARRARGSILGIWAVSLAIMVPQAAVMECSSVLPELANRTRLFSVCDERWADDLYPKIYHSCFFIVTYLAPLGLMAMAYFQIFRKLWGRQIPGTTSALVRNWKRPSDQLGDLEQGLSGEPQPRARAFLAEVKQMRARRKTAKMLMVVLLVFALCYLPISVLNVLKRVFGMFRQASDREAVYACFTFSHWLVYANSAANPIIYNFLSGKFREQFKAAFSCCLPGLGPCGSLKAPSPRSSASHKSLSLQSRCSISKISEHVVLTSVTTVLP
GPR7 antag: antagonists of human GPR7 (neuropeptides B/W receptor 1). actives 1.1% (n = 290,000). inhibition, % at 4.4 µM. AID 1861. GPR7-expressing cells, fluorescence antagonist assay; in the data active = inhibition above about 16%, passing the limit was not always enough;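 also: cells stimulated with the agonist NPW; 0% = agonist with vehicle and 100% = vehicle without agonist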
Target sequence (P48145 whole entry, looked up): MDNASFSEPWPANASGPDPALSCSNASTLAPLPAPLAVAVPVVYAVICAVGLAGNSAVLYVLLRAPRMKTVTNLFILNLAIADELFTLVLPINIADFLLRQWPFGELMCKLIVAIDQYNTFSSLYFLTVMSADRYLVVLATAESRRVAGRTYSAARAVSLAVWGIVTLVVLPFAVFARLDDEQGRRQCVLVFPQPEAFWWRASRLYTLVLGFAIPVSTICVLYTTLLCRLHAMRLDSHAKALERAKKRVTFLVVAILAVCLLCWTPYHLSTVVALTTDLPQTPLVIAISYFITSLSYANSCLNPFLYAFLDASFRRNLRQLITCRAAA
TAAR1 agonist: agonists of human TAAR1; Q96RJ0; CHO RD-HGA16 TAAR1, Fluo-8 calcium fluorescence; vehicle wells 0%, saturating PEA agonist 100%; activation, % at 3 µM; actives 0.99% (n = 360,000);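 active = activation above the mean activation of all test compounds in the run plus 3 SD, cut at about 38% in these data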
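Assay system: CHO-derived RD-HGA16 cells with stable Gα16 and human TAAR1; timing: 17-24 h seeding, 75 min 37 °C dye, 30 min RT; read-out: % activation from peak over basal fluorescence ratio, DMSO-to-PEA scaled; measured by: kinetic Fluo-8 calcium fluorescence; benchmarks: low control DMSO, high control PEA (EC100); doses: 3 µM single concentration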
TAAR1 antag: antagonists of human TAAR1; Q96RJ0; CHO RD-HGA16 TAAR1, Fluo-8 calcium fluorescence, antagonist; inhibition, % at 3 µM; actives 1.5% (n = 360,000); AID 624466;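 active = inhibition above a per-plate cutoff, the mean inhibition of test compounds on that plate plus 3 SD, cut at about 49% in these data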;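 also: 0% = DMSO plus EC80 beta-PEA response and 100% = DMSO alone without agonist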
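Test system: CHO RD-HGA16 cells bearing hTAAR1 | Reagent: β-PEA, EC80 | Compound dosing: 3 µM, single point | Schedule: Dye loading 75 min at 37 °C, then 30 min room temperature | Signal: Calcium fluorescence with Fluo-8 | Evaluation: Percent inhibition of PEA-evoked calcium signal, max/basal emission ratio | Control set: DMSO-only wells and EC80 β-PEA-stimulated wells | Repeats: Singlicate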
OX1R antag-2: antagonists of human orexin 1 receptor (OX1R). OX1R-expressing cells, FRET antagonist read-out. inhibition, % at 6.6 µM. actives 1.8% (n = 330,000). AID 485270; in the data active = inhibition mostly above about 38%, no sharp cut-off; inactive = mostly below about 40%;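 also: 0% = agonist challenge alone and 100% = reference antagonist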
CHO parental Ca: counter-screen: ATP calcium response change in parental CHO cells | actives 0.63% (n = 330,000) | inhibition, % at 5.6 µM | parental CHO-K1, ATP-induced calcium, Fluo-8 fluorescence;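 active = inhibition above that plate's mean sample inhibition plus 3 SD, cut at about 26% in these data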;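 also: 0% = ATP-challenged DMSO wells and 100% = DMSO wells without ATP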
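Measured by: calcium-sensitive Fluo-8 fluorescence / Test system: CHO parental line / Controls: ATP-challenged DMSO wells low, unchallenged DMSO wells high / Measure: % inhibition / Compound: single nominal dose of 5.6 µM per compound / Replicates: single well per compound, no replicates / Reagent: ATP as calcium-mobilizing challenge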
TAAR1 ag confirm: human TAAR1 agonism, confirmed | activation, % at 3 µM | actives 82% (n = 2,400) | CHO RD-HGA16 TAAR1, Fluo-8 calcium fluorescence; scaled: DMSO 0%, maximal phenethylamine 100% | shares compounds with TAAR1 agonist;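 active = activation above a cutoff set at the run's mean compound activation plus 3 SD, cut at about 39% in these data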
Ga16 ag counter: counter-screen for TAAR1 agonists: nonselective agonists in parental cells. CHO-Ga16 parental, Fluo-8 calcium fluorescence; normalized to maximal ATP response, DMSO zero. shares compounds with TAAR1 agonist. activation, % at 3 µM. actives 50% (n = 2,400);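 active = activation above the run cutoff, the mean activation over all tested wells plus 3 SD, cut at about 12% in these data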;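 also: 0% = DMSO wells and 100% = maximal ATP response on the peak over basal ratio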
TAAR1 desensitize: TAAR1 response desensitization, agonist counter-screen; shares compounds with TAAR1 agonist; inhibition, % at 3 µM; CHO RD-HGA16 hTAAR1, Fluo-8 calcium, beta-PEA response inhibition; actives 46% (n = 2,400); AID 651951;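 active = inhibition above the run cutoff, the mean inhibition of all test compounds plus 3 SD, cut at about 49% in these data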;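 also: beta-PEA stimulus applied at its EC80; loss of beta-PEA calcium signal after compound pretreatment read as receptor desensitization; 0% = DMSO with beta-PEA at EC80 and 100% = DMSO alone without agonist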
Ga16 nonsel ant: nonselective Ga16 antagonism, counter-screen; shares compounds with TAAR1 agonist; CHO-Ga16 ATP-induced calcium, Fluo-8 fluorescence; inhibition, % at 3 µM; actives 39% (n = 2,400); AID 651952;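 active = inhibition above the plate's mean compound inhibition plus 3 SD, computed per plate, cut at about 22% in these data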;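 also: 0% = EC80 ATP with DMSO and 100% = DMSO wells without ATP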
* = called active by the depositor; x = no result given. Compounds with a hit are over-represented: about 4.5% of the library has one in this group of screens.

SMILES | OX1R antag-1 | GPR7 antag | TAAR1 agonist | TAAR1 antag | OX1R antag-2 | CHO parental Ca | TAAR1 ag confirm | Ga16 ag counter | TAAR1 desensitize | Ga16 nonsel ant
CC1CCCC(C)N1C(=O)COC(=O)c1cncc(Br)c1 (stereo not drawn) | -19 | x | 1 | -17 | 7 | -12 | x | x | x | x
Cc1ccc(C2=NCCn3nc4cc(C(F)(F)F)ccc4c32)cc1 | -12 | x | -2 | 12 | 36 | -17 | x | x | x | x
COC(=O)c1cc2c(c3c4cc(F)ccc4n(S(=O)(=O)c4ccc(C)cc4)c13)C(=O)N(Cc1ccccc1)C2 | x | x | -1 | -34 | x | x | x | x | x | x
Cc1cc(C)c(C#N)c(SCC(=O)c2cc(C)n(CCc3ccccc3)c2C)n1 | -4 | -8 | 91* | 52* | 28 | 46* | 93* | 2 | 100* | 17
CCCc1c(-c2ccc(Cl)cc2)ncn1CCc1ccccc1OC | x | x | 56* | 52* | x | x | 82* | 15* | 83* | 26*
CCCN1CCN(CCCNC(=O)CN2C(=O)c3cccnc3Oc3ccc(Cl)cc32)CC1 | -7 | -2 | 0 | -10 | 3 | -13 | x | x | x | x
Cc1ccnc(S(=O)(=O)Cc2ccc([N+](=O)[O-])cc2)n1 | -29 | -4 | 4 | -11 | 14 | 9 | x | x | x | x
CCN=C1NC(c2ccc(C(F)(F)F)cc2)C(C(=O)OC)=C(C)N1Cc1cccc(C(F)(F)F)c1 (stereo not drawn) | x | x | 46* | 45 | x | x | 53* | 28* | 45 | 45*
CCC(C)c1ccccc1N1CC(C(=O)N(C)CC(=O)Nc2cccc(F)c2)CC1=O (stereo not drawn) | -20 | x | 2 | 5 | 9 | -21 | x | x | x | x
O=C(Nc1ccccc1C(=O)NCCc1ccccc1)c1ccco1 | -14 | -6 | 60* | 43 | 33 | -3 | 69* | 5 | 60* | 24*
NC(CCc1ccccc1)c1csc(NC(=O)Nc2cccc(C(F)(F)F)c2)n1 (stereo not drawn) | x | x | 49* | 36 | x | x | 39* | 19* | 35 | 40*
COc1ccc(OCCCN2CCC(C(O)(c3ccccc3)c3ccccc3)CC2)cc1 | x | x | 38* | 10 | x | x | 43* | 20* | 25 | 22*
Cc1cc(C)c(C(=O)COC(=O)C2CCN(c3ccc(C(F)(F)F)cn3)CC2)cc1C | -34 | x | 1 | -22 | 16 | -24 | x | x | x | x
NC(COCc1ccccc1)c1csc(Nc2ccc(C(F)(F)F)cn2)n1 (stereo not drawn) | x | x | 36 | 3 | x | x | x | x | x | x
CC(C)c1ccc(NC(=O)Nc2nc(C(N)C3CCCCC3)cs2)cc1 (stereo not drawn) | x | x | 55* | 6 | x | x | 42* | 29* | 33 | 46*
Cc1cc2c(cc1C)-c1nnnn1C(N1CCCC1)C(=O)N2 (stereo not drawn) | x | x | 3 | -20 | x | x | x | x | x | x
Cn1cccc1C(=O)NC(=O)COC(=O)c1ccccc1O | -10 | 8 | 19 | 4 | 9 | -5 | x | x | x | x
O=c1[nH][nH]c(-c2ccccc2)c1C=Nc1ccc(OC(F)(F)F)cc1 | -6 | -1 | 3 | -11 | 5 | 0 | x | x | x | x
NNc1nc(Nc2ccccc2)nc(N2CCCCC2)n1 | -33 | 2 | 45* | 16 | 8 | -40 | 66* | 2 | 41 | 5
CCCCCC(=O)N1C[C@H](O)[C@@H](n2cc(C3CC3)nn2)C[C@@H]1c1ccc(C)cc1 | x | x | 1 | -7 | x | x | x | x | x | x
O=c1c2nnn(-c3ccc(Cl)cc3)c2ncn1Cc1ccccn1 | -19 | -5 | 476* | 86* | 19 | -19 | 5 | 3 | 2 | 12
COc1ccc2[nH]c(=O)c(C(c3nnnn3CC3CCCO3)N3CCc4ccccc4C3)cc2c1 (stereo not drawn) | -25 | -7 | 61* | 9 | 12 | -16 | 55* | 6 | 15 | 21
O=C(NCCc1ccccc1Cl)[C@@H]1CCCN1C(=O)[C@@H](NC(=O)N1CCOCC1)C1CCCCC1 | x | x | 57* | 35 | x | x | 74* | 2 | 80* | 6
COc1ccc(OC)c(NC(=O)CCN2C(=O)c3ccccc3C2=O)c1 | x | -8 | 3 | 4 | x | x | x | x | x | x
CCOC(=O)[C@]12CCC=C1N(Cc1ccccc1)C(=O)[C@H](CC(=O)NCCc1ccccc1OC)C2 | x | x | 70* | 52* | x | x | 91* | 0 | 75* | -7
SMILES | OX1R antag-1 | GPR7 antag | TAAR1 agonist | TAAR1 antag | OX1R antag-2 | CHO parental Ca | TAAR1 ag confirm | Ga16 ag counter | TAAR1 desensitize | Ga16 nonsel ant
O=C(NCCc1cccs1)c1ccc(Cl)cc1 | -15 | -7 | 79* | 47 | 11 | -11 | 84* | 2 | 76* | 7
Cc1cc(C)c(OCCCCNCc2ccccc2)c(Cl)c1 | -8 | 0 | 48* | -8 | 2 | -7 | 48* | 22* | 23 | 24*
O=C(NCc1ccco1)c1cc(-c2ccccc2)on1 | -8 | 0 | 10 | 3 | 5 | 2 | x | x | x | x
CN(Cc1nc2ccccc2c(=O)[nH]1)C(=O)c1cccc(S(=O)(=O)N2CCCC2)c1 | -24 | x | 0 | 3 | 3 | -14 | x | x | x | x
C=CCNc1nc(-c2ccccc2)nc(-n2ccnc2)n1 | -25 | -14 | 46* | 24 | 14 | -6 | -4 | -1 | 0 | 11
CCN(CC)S(=O)(=O)c1ccc(/C=C/C(=O)OCC(=O)NCc2ccco2)cc1 | -6 | x | 8 | -4 | 8 | -6 | x | x | x | x
COc1ccc(Cn2nnnc2C(c2cccs2)N2CCN(c3ccccc3)CC2)cc1 (stereo not drawn) | -23 | -9 | 6 | 5 | 29 | -9 | x | x | x | x
Nc1nonc1-n1nnc(C(=O)N/N=C/c2ccncc2)c1CSc1ccc(Cl)cc1 | -7 | -5 | 7 | -17 | 17 | -18 | x | x | x | x
CC1C(=O)N(Cc2cn(CCC3OCCO3)nn2)CCS(=O)(=O)N1Cc1ccc(-c2ccccc2)cc1 (stereo not drawn) | x | x | 2 | -14 | x | x | x | x | x | x
Cc1ccn2c(CNCC3OCCc4ccccc43)c(C(=O)N3CCCCCC3)nc2c1 (stereo not drawn) | -21 | -11 | 84* | 39 | 14 | -20 | 81* | 5 | 71* | 14
CCCc1ccc(-c2cc(NC(=O)Cc3c(C)[nH]c4ccccc34)ccc2Nc2cccnc2)cc1 | x | x | 1 | -22 | x | x | x | x | x | x

Source: PubChem (The Scripps Research Institute Molecular Screening Center)
